Measurements from paper PMC4351917 (Journal of medicinal chemistry, 2014).
Marks after values point to notes of the source that are not given here. Blank lines part the entries; values can stand above or below the molecule they belong to.

Legend:
[1] = Stability in aqueous media under physiologically relevant conditions; format: physicochemical; details: PBS (pH 7.4 and 6.0), 37 °C, 0.5 mM
Summary of the method: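 Each complex (0.5 mM) was incubated at 37 °C for 24 h in water, PBS pH 7.4, PBS pH 6.0 and 0.05 M HCl (pH 1.5). Samples taken at 1 and 24 h were analysed by isocratic RP-HPLC on a C18 column at 25 °C, with 0.1% TFA water/MeOH adjusted for elution within 15 min and UV detection at 210 nm.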

[2] = Lipophilicity by RP-HPLC retention factors; format: physicochemical; details: for log kw: 0.1% TFA water/MeOH, values extrapolated to 0% MeOH; for log k30: mobile phase containing 30% MeOH
CH1 (ovarian carcinoma) [3] = details: read-out: IC50, 96 h CH1; MTT assay, exposure 96 h; cited from earlier work
[4] = test system: A549 (nonsmall cell lung cancer); details: read-out: IC50, 96 h A549; MTT assay, exposure 96 h; cited from earlier work
[5] = Platinum concentration in mouse tissues and serum by ICP-MS; format: in vivo, Balb/c mice; details: for serum platinum level: CT-26 mice
SW480 (colon carcinoma) [6] = details: read-out: IC50, 96 h SW480; MTT assay, exposure 96 h; cited from earlier work
CH1 (ovarian carcinoma) [7] = test: MTT cytotoxicity assay, CH1; format: cell-based, human; details: CH1 cells
Summary of the method: (§1)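 Adherent cells grown in MEM with 10% FBS, pyruvate, NEAA and glutamine, without antibiotics. Seeded per well at 1.0 × 10³ for CH1 and 2.0 × 10³ for SW480, then settled for 24 h. Serial dilutions of test compound in medium were applied for 96 h continuous exposure at 37 °C. MTT was added for 4 h, formazan dissolved in DMSO, and read at 550 nm (ref 690 nm). IC₅₀ was interpolated from concentration–effect curves, ≥3 independent experiments in triplicate.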

[8] = test system: L1210 murine leukemia cells; test: Antileukemic activity in vivo; design: species or system female DBA/2J × Balb/c SCID F1 mice; details: L1210 leukemia-bearing mice
SW480 (colon carcinoma) [9] = test: MTT cytotoxicity assay, SW480; format: cell-based, human; details: SW480 cells
Summary of the method: as §1

[10] = General toxicity in the animal experiments; details: all in vivo experiments, 10-30 mg/kg i.p., mice
Summary of the method: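 Test compound in water, given i.p. L1210 model: female DBA/2J × Balb/c SCID F1 mice, 1 × 10⁵ cells i.p. on day 0, dosed 10, 20, 30 mg/kg on days 1, 5, 9, with daily observation and body weight. CT-26 model: female Balb/c mice aged 6–8 weeks, 5 × 10⁵ cells s.c. into the flank, 30 mg/kg on days 4, 7, 11, 14, with daily distress checks.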

[11] = Reduction by sodium ascorbate, RP-HPLC; format: physicochemical; details: 15-fold excess sodium ascorbate
Aqueous solubility = format: physicochemical; details: water
[12] = 9 mg/kg i.v. days 4, 7, 11, 14, day 15
[13] = 30 mg/kg i.p. days 4, 7, 11, 14, day 15

Molecule: CCN.CCN.O=C([O-])CC(=O)[O-].O=C([O-])CC(=O)[O-].[Pt+4] [2b, (OC-6-22)-Bis(ethylamine)bis(malonato)platinum(IV)]
decomposition after 24 h of incubation in PBS solution [1]: < 10%

log kw [2]: 1.28 ± 0.01 | log k30 [2]: 0.28 ± 0.01
Molecule: NCCN.O=C1[O][Pt]2([O]C(=O)C13CCC3)[O]C(=O)C1(CCC1)C(=O)[O]2 [1d, (OC-6-22)-Bis(1,1-cyclobutanedicarboxylato)ethane-1,2-diamineplatinum(IV)]

log kw [2]: 1.63 ± 0.04 | log k30 [2]: 0.68 ± 0.01
Molecule: CC(=O)[O][Pt]([NH2])([Cl])([Cl])([NH]C1CCCCC1)[O]C(C)=O [satraplatin, reference compound]

Molecule: O=C1[O][Pt]2([NH][C@@H]3CCCC[C@H]3[NH]2)[O]C1=O [oxaliplatin, reference compound]
IC50 (CH1 (ovarian carcinoma) [3]): 0.18 ± 0.01 µM | IC50 [4]: 0.98 ± 0.21 µM | serum platinum level ([5]; 9 mg/kg i.v. days 4, 7, 11, 14, 24 h after last application): ~ 0.3 μg/mL | platinum in kidney [5, 12]: ~ 4.5 μg/g | platinum in liver [5, 12]: ~ 2 μg/g | IC50 (SW480 (colon carcinoma) [6]): 0.29 ± 0.05 µM

Molecule: N.N.O=C([O-])C1(C(=O)[O-])CCC1.[Pt+2] [carboplatin, reference compound]
IC50 [4]: 91 ± 10 µM | log kw [2]: −0.36 ± 0.04^c | log k30 [2]: −0.80 ± 0.01

Molecule: (OC-6-22)-((1R,2R)-Diaminocyclohexane)bis(malonato)-platinum(IV) [4b]
times more potent than 1b (CH1 (ovarian carcinoma) [7]; versus 1b): 4 times | times more potent than 2b (CH1 (ovarian carcinoma) [7]; versus 2b): 12 times | potency relative to 3b (CH1 (ovarian carcinoma) [7]; versus 3b): twice as potent | activity relative to 5b (CH1 (ovarian carcinoma) [7]; versus 5b): same activity | effect on survival ([8]; 10 mg/kg i.p. on days 1, 5, 9): no effect on the survival | mice being cured ([8]; 30 mg/kg i.p. on days 1, 5, 9, n = 4): 3/4 | times more active than 1b, 2b, and 3b (SW480 (colon carcinoma) [9]; versus 1b, 2b and 3b): at least 8 times | times more active than 5b (SW480 (colon carcinoma) [9]; versus 5b): 6 times | log kw [2]: −0.11 ± 0.01 | log k30 [2]: −0.65 ± 0.02 | tolerability / signs of toxicity (fatigue, weight loss) [10]: well-tolerated with no signs of toxicity | decomposition after 24 h of incubation in PBS solution [1]: no decomposition products were observed | complex still in its native form ([11]; PBS pH 7.4, 37 °C, after 20 h): more than 90% | complex intact ([11]; unbuffered water, 37 °C, after 24 h): ~ 95% | aqueous solubility (Aqueous solubility): > 15 mM | serum platinum level ([5]; 30 mg/kg i.p. days 4, 7, 11, 14, 24 h after last application): ~ 3 μg/mL | platinum in kidney [5, 13]: ~ 10.5 μg/g | platinum in liver [5, 13]: ~ 15 μg/g | platinum in lung [5, 13]: ~ 5 μg/g | platinum in sciatic nerve [5, 13]: ~ 1.8 μg/g | platinum in tumor tissue [5, 13]: ~ 5 μg/g | serum platinum circulation compared to oxaliplatin-treated mice ([5]; 4b 30 mg/kg i.p. versus oxaliplatin 9 mg/kg i.v., 24 h after last application): 10 times
